Broadly, the Papp A→B is how fast a substance crosses the layer from the apical side. Usually half-life stands for the time needed for the level to fall by half in the phase considered. In general, IC50 refers to the concentration needed to halve the response being measured.

The source made the active and inactive calls.

This note sets out measurements from ChEMBL document CHEMBL4808174, “Exploring Heteroaromatic Rings as a Replacement for the Labile Amide of Antiplasmodial Pantothenamides” (J Med Chem, 2021).

A short description of data set [1]: Drug degradation in mouse liver microsomes in absence of NADPH after 60 mins. It counts as ADME, Microsome. Conditions: read-out: Drug degradation. The procedure, abridged:
(§1)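 Degradation in mouse or human liver microsomes was followed over 60 min, with and without an NADPH-regenerating system.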

Data set [2] concerns Plasmodium falciparum. Put plainly: Antiplasmodial activity against ring stage Plasmodium falciparum 3D7 infected in human erythrocytes assessed as inhibition of parasite growth incubated for 48 hrs by SYBR Green I dye based fluorescence assay. Type of data set: functional, organism-based. Conditions: Erythrocyte. The procedure, abridged: (§2)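 Triple-sorbitol-synchronized 3D7 ring-stage cultures at 0.5% parasitemia and 1% hematocrit were exposed to compound at ten concentrations at 37 °C in 96% N₂, 3% CO₂, 1% O₂. After 5, 10, 24 or 48 h, cells were washed three times and resuspended without compound. Total culture time 96 h, then SYBR Safe fluorescence. Three experiments in triplicate.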

Data set [3] in a line: Drug degradation in mouse liver microsomes in presence of NADPH after 60 mins. Conditions: 1 h. Type of data set: ADME, Microsome. The method in brief:
as §1
Background: Liver microsomes are a subcellular fraction often used to study metabolism.

The subject of data set [4] is Plasmodium falciparum. Put plainly: Antiplasmodial activity against ring stage Plasmodium falciparum 3D7 infected in human erythrocytes assessed as inhibition of parasite growth incubated for 10 hrs by SYBR Green I dye based fluorescence assay. Type of data set: functional, organism-based. The note with it: Erythrocyte. The procedure, abridged:
as §2

A short description of data set [5]: Antiproliferative activity against human HFF cells assessed as cell proliferation at 200 uM incubated for 3 to 4 days in presence of 1 uM pantothenate by SYBR assay.
The nature of data set [6]: Apparent permeability of the compound across apical to basolateral side in human Caco-2 cells at 20 uM.
The test system of another data set is Plasmodium berghei. The experiment in a line: Antiplasmodial activity against Plasmodium berghei ANKA infected in BALB/c mouse model of malaria assessed as reduction in parasitemia at 100 mg/kg/day, ip for 2 days by Giemsa staining based flow cytometry analysis. Type of data set: functional, organism-based. The note with it: time 2.0 day. The procedure, abridged: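 Female BALB/c mice, 8-12 weeks, infected ip with 1 × 10⁵ P. berghei ANKA-infected erythrocytes. Once parasitemia reached 0.4-1.5% (5 mice per group), 100 mg/kg was given ip in 150 mM NaCl containing 20.9% v/v DMSO; second dose at 24 h. Daily tail-bleed parasitemia was read by Giemsa-stained thin smear or by flow cytometry (JC-1, Hoechst 33342, anti-CD45/CD71/TER119).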
For orientation: Flow cytometry measures light scatter and fluorescence of single cells or particles in a stream.

Data set [7] is described as follows: Metabolic stability in mouse liver microsomes assessed as half life at 1 uM in presence or absence of NADPH regenerating system by LC-MS analysis. Type of data set: ADME, Microsome. The method in brief: (§3)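 Stability in mouse or human liver microsomes was measured with and without an NADPH-regenerating system, giving in vitro t1/2 and intrinsic clearance in μL/min/mg protein.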

Data set [8] has as its system Plasmodium falciparum. The experiment in a line: Antiplasmodial activity against ring stage Plasmodium falciparum 3D7 infected in human erythrocytes assessed as inhibition of parasite growth incubated for 96 hrs in presence of 1 uM pantothenate by SYBR Green I dye based fluorescence assay. Type of data set: functional, organism-based. Conditions: 3D7, Erythrocyte. The method in brief:
(§4)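 P. falciparum 3D7 ring stages at 0.5% parasitemia and 1% hematocrit in Albumax II medium. Where specified, 100 μM sodium pantothenate was added. Incubation 96 h, then freeze-thaw and SYBR Safe lysis-buffer fluorescence. Chloroquine 0.25-25 μM served as zero-proliferation control. Experiments in triplicate; 100 μM pantothenate data from two experiments.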

Data set [9] has as its system Plasmodium falciparum. The experiment in a line: Antiplasmodial activity against ring stage Plasmodium falciparum 3D7 infected in human erythrocytes assessed as inhibition of parasite growth at 100 uM pretreated with compound followed by parasite infection by SYBR Green I dye based fluorescence assay. The note with it: Erythrocyte. It counts as functional, organism-based.

Data set [10] can be described thus: Drug concentration in BALB/c mouse plasma at 100 mg/kg/day, ip measured after 1 day. Type of data set: ADME, organism-based. Conditions: whole blood, in the assay text read “whole blood” for “plasma”. The procedure, abridged: (§5)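 Dosing was 100 mg/kg ip in P. berghei-infected female BALB/c mice, repeated at 24 h. 10 μL tail whole blood was sampled by microsampling device at 3 h, at ~24 h (before the second dose) and at 48 h. Samples were extracted with 80% acetonitrile using diazepam as internal standard and quantified by LC-MS MRM against a spiked-blood standard curve of 5 ng/mL-20 μg/mL. LLQ was 16 or 17 nM. Mean of five mice.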

The subject of data set [11] is Plasmodium falciparum. Put plainly: Antiplasmodial activity against ring stage Plasmodium falciparum 3D7 infected in human erythrocytes assessed as inhibition of parasite growth incubated for 24 hrs by SYBR Green I dye based fluorescence assay. Type of data set: functional, organism-based. Conditions: Erythrocyte. The procedure, abridged:
as §2

The test system of data set [12] is Plasmodium falciparum. Put plainly: Antiplasmodial activity against ring stage Plasmodium falciparum 3D7 infected in human erythrocytes assessed as inhibition of parasite growth incubated for 96 hrs in presence of 100 uM pantothenate by SYBR Green I dye based fluorescence assay. Type of data set: functional, organism-based. Conditions: 3D7, Erythrocyte. The method in brief: as §4

Data set [13] can be described thus: Metabolic stability in human liver microsomes assessed as half life at 1 uM in presence or absence of NADPH regenerating system by LC-MS analysis. Type of data set: ADME, Microsome. The method in brief:
as §3

A short description of data set [14]: Metabolic stability in mouse liver microsomes assessed as intrinsic clearance at 1 uM in presence or absence of NADPH regenerating system measured per mg protein by LC-MS analysis. Type of data set: ADME, Microsome. The note with it: read-out: CLH. The procedure, abridged:
as §3

Data set [15] can be described thus: Drug concentration in BALB/c mouse plasma at 100 mg/kg/day, ip measured after 2 days. Type of data set: ADME, organism-based. The note with it: whole blood, in the assay text read “whole blood” for “plasma”. The procedure, abridged: as §5
Data set [16] is described as follows: Drug concentration in BALB/c mouse plasma at 100 mg/kg/day, ip measured after 3 hrs. Type of data set: ADME, organism-based. The note with it: whole blood, in the assay text read “whole blood” for “plasma”. The procedure, abridged: as §5
A short description of data set [17]: Metabolic stability in human liver microsomes assessed as intrinsic clearance at 1 uM in presence of absence of NADPH regenerating system measured per mg protein by LC-MS analysis. Type of data set: ADME, Microsome. The note with it: read-out: CLH. The procedure, abridged:
as §3

The nature of data set [18]: Antiproliferative activity against human HFF cells assessed as cell proliferation at 100 uM incubated for 3 to 4 days in presence of 1 uM pantothenate by SYBR assay.
Another data set deals with Plasmodium knowlesi. Put plainly: Antiplasmodial activity against Plasmodium knowlesi infected in human erythrocytes assessed as inhibition of parasite growth incubated for 72 hrs in presence of 1 uM pantothenate by SYBR Green I dye based fluorescence assay. It counts as functional, organism-based. Conditions: Erythrocyte.
Data set [19] is described as follows: Selectivity index, ratio of IC50 for human HFF cells to IC50 for Plasmodium falciparum in presence of 1 uM pantothenate. Type of data set: toxicity. Conditions: HFF cells versus Plasmodium falciparum, read-out: Ratio IC50. The procedure, abridged:
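HFF cells grown 3-4 days in RPMI 1640 with 10% bovine calf serum and antibiotics, with compound up to 200 μM; SYBR Safe-based read-out. Selectivity index = HFF IC50 divided by P. falciparum IC50 at 1 μM pantothenate. Where HFF inhibition stayed below 50%, 200 μM (or 100 μM) was used as the HFF value to set limits.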

For data set [20], the system named is Plasmodium falciparum. Put plainly: Antiplasmodial activity against ring stage Plasmodium falciparum NF54 infected in human erythrocytes assessed as inhibition of parasite growth incubated for 72 hrs in presence of pantothenate by SYBR Green dye based fluorescence assay. Type of data set: functional, organism-based. The note with it: NF54, Erythrocyte.

As to `CCCCCc1cc(CNC(=O)[C@H](O)C(C)(C)CO)no1`, in data set [1], the metabolised at 1 h worked out at 20%. In addition, the result in the data set on Plasmodium falciparum [2] and in the data set on Plasmodium falciparum [11] was Active. For the same molecule, in data set [3], the Stabilty result is on record as “Unstable”. Further, the result in the data set on Plasmodium falciparum [4], with Plasmodium berghei and with Plasmodium falciparum [9] was inactive. Moreover, the proliferation at 200 µM in data set [5] turned out to be 71%. Besides, the Papp A→B at 20 µM in data set [6] was found to be 55 ×10⁻⁶ cm/s. Further, the half-life at 1 µM came out at 0.55 h in data set [7] and 2.53 h in data set [13]. For the same molecule, the results for the IC50 in the data set with Plasmodium falciparum [8], in the data set on Plasmodium falciparum [12] and with Plasmodium knowlesi were 160 nM, more than 1000 nM and 6.1 nM, respectively. The concentration at 24 h in data set [10] is less than 17 nM. For the same molecule, the microsomal CLint at 1 µM in data set [14] was determined as 53 µL/min/mg; in data set [17], 11 µL/min/mg. Also, the concentration at 48 h in data set [15] was less than 17 nM. In data set [16], this molecule gave a concentration at 3 h of 72 nM. Further, the proliferation at 100 µM in [18] turned out to be 104%. In [19], the selectivity ratio at 1 µM was more than 1200.
Turning to `CCCCCC(=O)NCCNC(=O)[C@H](O)C(C)(C)CO`, in the data set on Plasmodium falciparum [20], the IC50 stood at 630 nM.
